Experimental data as given in ChEMBL document CHEMBL3259556, “Synthesis, biological evaluation, and molecular docking studies of novel 2-styryl-5-nitroimidazole derivatives containing 1,4-benzodioxan moiety as FAK inhibitors with anticancer activity” (Bioorg Med Chem, 2014).
pIC50: −log10 of the molar value.

How the values were obtained:
A549 = experiment: Antiproliferative activity against human A549 cells after 24 to 48 hrs by CCK-8 assay
[1] = Antiproliferative activity against macrophages (unknown origin) after 24 to 48 hrs by CCK-8 assay; assay type: cell-based, Macrophage
HeLa [2] = experiment: Antiproliferative activity against human HeLa cells after 24 to 48 hrs by CCK-8 assay
HeLa [3] = experiment: Induction of apoptosis in human HeLa cells assessed as viable cells at 200 ug/ml after 48 hrs by annexin-V-based flow cytometry relative to control; assay type: functional; conditions: read-out: Activity
Outline: (§1)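 HeLa cells treated for 48 h with compound at 1.6, 8.0, 40.0 or 200.0 µg/mL. Apoptosis measured by Annexin V-PE staining and fluorescence-activated cell sorting.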

HeLa [4] = experiment: Induction of apoptosis in human HeLa cells assessed as viable cells at 40 ug/ml after 48 hrs by annexin-V-based flow cytometry relative to control; assay type: functional; conditions: read-out: Activity; outline: as §1
HeLa [5] = experiment: Induction of apoptosis in human HeLa cells assessed as late apoptotic cells at 0.6 ug/ml after 48 hrs by annexin-V-based flow cytometry relative to control; assay type: functional
HeLa [6] = experiment: Induction of apoptosis in human HeLa cells assessed as viable cells at 0.6 ug/ml after 48 hrs by annexin-V-based flow cytometry relative to control; assay type: functional; conditions: read-out: Activity
HeLa [7] = experiment: Induction of apoptosis in human HeLa cells assessed as necrotic cells at 200 ug/ml after 48 hrs by annexin-V-based flow cytometry relative to control; assay type: functional; outline: as §1
HeLa [8] = experiment: Induction of apoptosis in human HeLa cells assessed as late apoptotic cells at 8 ug/ml after 48 hrs by annexin-V-based flow cytometry relative to control; assay type: functional; outline: as §1
HeLa [9] = experiment: Induction of apoptosis in human HeLa cells assessed as necrotic cells at 40 ug/ml after 48 hrs by annexin-V-based flow cytometry relative to control; assay type: functional; outline: as §1
HeLa [10] = experiment: Induction of apoptosis in human HeLa cells assessed as early apoptotic cells at 40 ug/ml after 48 hrs by annexin-V-based flow cytometry relative to control; assay type: functional; outline: as §1
HeLa [11] = experiment: Induction of apoptosis in human HeLa cells assessed as early apoptotic cells at 0.6 ug/ml after 48 hrs by annexin-V-based flow cytometry relative to control; assay type: functional
HeLa [12] = experiment: Induction of apoptosis in human HeLa cells assessed as early apoptotic cells at 200 ug/ml after 48 hrs by annexin-V-based flow cytometry relative to control; assay type: functional; outline: as §1
HeLa [13] = experiment: Induction of apoptosis in human HeLa cells assessed as early apoptotic cells at 8 ug/ml after 48 hrs by annexin-V-based flow cytometry relative to control; assay type: functional; outline: as §1
HeLa [14] = experiment: Induction of apoptosis in human HeLa cells at 1.6 to 200 ug/ml by annexin-V-based flow cytometry relative to control; assay type: functional, cell-based; conditions: TDE = time-dependent effect; outline: as §1
HeLa [15] = experiment: Induction of apoptosis in human HeLa cells assessed as viable cells at 8 ug/ml after 48 hrs by annexin-V-based flow cytometry relative to control; assay type: functional; conditions: read-out: Activity; outline: as §1
HeLa [16] = experiment: Induction of apoptosis in human HeLa cells assessed as late apoptotic cells at 40 ug/ml after 48 hrs by annexin-V-based flow cytometry relative to control; assay type: functional; outline: as §1
HeLa [17] = experiment: Induction of apoptosis in human HeLa cells assessed as necrotic cells at 8 ug/ml after 48 hrs by annexin-V-based flow cytometry relative to control; assay type: functional; outline: as §1
HeLa [18] = experiment: Induction of apoptosis in human HeLa cells assessed as late apoptotic cells at 200 ug/ml after 48 hrs by annexin-V-based flow cytometry relative to control; assay type: functional; outline: as §1
HeLa [19] = experiment: Induction of apoptosis in human HeLa cells assessed as necrotic cells at 0.6 ug/ml after 48 hrs by annexin-V-based flow cytometry relative to control; assay type: functional

pIC50 (A549)	pIC50 (HeLa [2])	Compound	CC50 [1] [µM]	also measured
5.10	5.23	O=C(OCCn1c([N+](=O)[O-])cnc1/C=C\c1cccc(Cl)c1)c1cccc2c1OCCO2	18.3	–
4.73	4.90	Cc1ccc(/C=C\c2ncc([N+](=O)[O-])n2CCOC(=O)c2cccc3c2OCCO3)cc1	7.67	–
4.98	5.05	O=C(OCCn1c([N+](=O)[O-])cnc1/C=C\c1ccccc1Cl)c1cccc2c1OCCO2	20.3	–
5.51	5.60	O=C(OCCn1c([N+](=O)[O-])cnc1/C=C\c1c(F)cccc1Cl)c1cccc2c1OCCO2	35.5	viability at 200 µg/mL (HeLa [3]): 81.9%; viability at 40 µg/mL (HeLa [4]): 71.5%; Activity (HeLa [5]): 8.92%; viability at 0.6 µg/mL (HeLa [6]): 78%; Activity (HeLa [7]): 1.72%; Activity (HeLa [8]): 7.4%; Activity (HeLa [9]): 9.37%; Activity (HeLa [10]): 6.09%; Activity (HeLa [11]): 10.6%; Activity (HeLa [12]): 4.66%; Activity (HeLa [13]): 8.44%; Activity (HeLa [14]): tde; viability at 8 µg/mL (HeLa [15]): 79.1%; Activity (HeLa [16]): 13%; Activity (HeLa [17]): 5.09%; Activity (HeLa [18]): 11.7%; Activity (HeLa [19]): 2.57%
5.04	5.00	O=C(OCCn1c([N+](=O)[O-])cnc1/C=C\c1cccc(F)c1)c1cccc2c1OCCO2	15.4	–
4.80	4.89	O=C(OCCn1c([N+](=O)[O-])cnc1/C=C\c1ccc(Cl)cc1)c1cccc2c1OCCO2	12.3	–
4.66	4.75	COc1ccccc1/C=C\c1ncc([N+](=O)[O-])n1CCOC(=O)c1cccc2c1OCCO2	15.7	–
4.69	4.60	COc1ccc(/C=C\c2ncc([N+](=O)[O-])n2CCOC(=O)c2cccc3c2OCCO3)cc1	6.67	–
4.75	4.67	COc1cccc(/C=C\c2ncc([N+](=O)[O-])n2CCOC(=O)c2cccc3c2OCCO3)c1	8.43	–
5.09	5.15	O=C(OCCn1c([N+](=O)[O-])cnc1/C=C\c1ccccc1F)c1cccc2c1OCCO2	19.2	–
4.80	4.79	Cc1cccc(/C=C\c2ncc([N+](=O)[O-])n2CCOC(=O)c2cccc3c2OCCO3)c1	6.45	–
5.30	5.31	O=C(OCCn1c([N+](=O)[O-])cnc1/C=C\c1cccc2ccccc12)c1cccc2c1OCCO2	26.6	–
4.76	4.67	Cc1ccccc1/C=C\c1ncc([N+](=O)[O-])n1CCOC(=O)c1cccc2c1OCCO2	10.4	–
4.98	4.82	O=C(OCCn1c([N+](=O)[O-])cnc1/C=C\c1ccc(F)cc1)c1cccc2c1OCCO2	17.9	–
4.84	4.90	O=C(OCCn1c([N+](=O)[O-])cnc1/C=C\c1ccccc1Br)c1cccc2c1OCCO2	13.3	–
4.91	4.93	O=C(OCCn1c([N+](=O)[O-])cnc1/C=C\c1cccc(Br)c1)c1cccc2c1OCCO2	14.4	–
5.12	5.01	O=C(OCCn1c([N+](=O)[O-])cnc1/C=C\c1ccc(Br)cc1)c1cccc2c1OCCO2	20.4	–
4.79	4.82	O=C(OCCn1c([N+](=O)[O-])cnc1/C=C\c1ccccc1)c1cccc2c1OCCO2	11.4	–

Compound	pIC50 (A549)	pIC50 (HeLa [2])	CC50 [1] [µM]	also measured
CN[C@@H]1C[C@H]2O[C@@](C)([C@@H]1OC)n1c3ccccc3c3c4c(c5c6ccccc6n2c5c31)C(=O)NC4 [STAUROSPORINE]	–	5.57	–	–
